Results taken from ChEMBL document CHEMBL4706775, “Discovery of Arylsulfonamide Na1.7 Inhibitors: IVIVC, MPO Methods, and Optimization of Selectivity Profile” (ACS Med Chem Lett, 2021).

Tests used:
[1] = target: Sodium channel protein type 8 subunit alpha (Homo sapiens, UniProt Q9UQD0); assay: Inhibition of human Nav1.6 alpha expressed in HEK293 cells incubated for 5 mins with 6 consecutive train pulses to -10 mV at 0.1 Hz and holding potential of -65 mV by Qube-automated patch clamp assay; assay type: ADME, cell-based
Sodium channel protein type 8 subunit alpha, sequence (Q9UQD0 whole entry): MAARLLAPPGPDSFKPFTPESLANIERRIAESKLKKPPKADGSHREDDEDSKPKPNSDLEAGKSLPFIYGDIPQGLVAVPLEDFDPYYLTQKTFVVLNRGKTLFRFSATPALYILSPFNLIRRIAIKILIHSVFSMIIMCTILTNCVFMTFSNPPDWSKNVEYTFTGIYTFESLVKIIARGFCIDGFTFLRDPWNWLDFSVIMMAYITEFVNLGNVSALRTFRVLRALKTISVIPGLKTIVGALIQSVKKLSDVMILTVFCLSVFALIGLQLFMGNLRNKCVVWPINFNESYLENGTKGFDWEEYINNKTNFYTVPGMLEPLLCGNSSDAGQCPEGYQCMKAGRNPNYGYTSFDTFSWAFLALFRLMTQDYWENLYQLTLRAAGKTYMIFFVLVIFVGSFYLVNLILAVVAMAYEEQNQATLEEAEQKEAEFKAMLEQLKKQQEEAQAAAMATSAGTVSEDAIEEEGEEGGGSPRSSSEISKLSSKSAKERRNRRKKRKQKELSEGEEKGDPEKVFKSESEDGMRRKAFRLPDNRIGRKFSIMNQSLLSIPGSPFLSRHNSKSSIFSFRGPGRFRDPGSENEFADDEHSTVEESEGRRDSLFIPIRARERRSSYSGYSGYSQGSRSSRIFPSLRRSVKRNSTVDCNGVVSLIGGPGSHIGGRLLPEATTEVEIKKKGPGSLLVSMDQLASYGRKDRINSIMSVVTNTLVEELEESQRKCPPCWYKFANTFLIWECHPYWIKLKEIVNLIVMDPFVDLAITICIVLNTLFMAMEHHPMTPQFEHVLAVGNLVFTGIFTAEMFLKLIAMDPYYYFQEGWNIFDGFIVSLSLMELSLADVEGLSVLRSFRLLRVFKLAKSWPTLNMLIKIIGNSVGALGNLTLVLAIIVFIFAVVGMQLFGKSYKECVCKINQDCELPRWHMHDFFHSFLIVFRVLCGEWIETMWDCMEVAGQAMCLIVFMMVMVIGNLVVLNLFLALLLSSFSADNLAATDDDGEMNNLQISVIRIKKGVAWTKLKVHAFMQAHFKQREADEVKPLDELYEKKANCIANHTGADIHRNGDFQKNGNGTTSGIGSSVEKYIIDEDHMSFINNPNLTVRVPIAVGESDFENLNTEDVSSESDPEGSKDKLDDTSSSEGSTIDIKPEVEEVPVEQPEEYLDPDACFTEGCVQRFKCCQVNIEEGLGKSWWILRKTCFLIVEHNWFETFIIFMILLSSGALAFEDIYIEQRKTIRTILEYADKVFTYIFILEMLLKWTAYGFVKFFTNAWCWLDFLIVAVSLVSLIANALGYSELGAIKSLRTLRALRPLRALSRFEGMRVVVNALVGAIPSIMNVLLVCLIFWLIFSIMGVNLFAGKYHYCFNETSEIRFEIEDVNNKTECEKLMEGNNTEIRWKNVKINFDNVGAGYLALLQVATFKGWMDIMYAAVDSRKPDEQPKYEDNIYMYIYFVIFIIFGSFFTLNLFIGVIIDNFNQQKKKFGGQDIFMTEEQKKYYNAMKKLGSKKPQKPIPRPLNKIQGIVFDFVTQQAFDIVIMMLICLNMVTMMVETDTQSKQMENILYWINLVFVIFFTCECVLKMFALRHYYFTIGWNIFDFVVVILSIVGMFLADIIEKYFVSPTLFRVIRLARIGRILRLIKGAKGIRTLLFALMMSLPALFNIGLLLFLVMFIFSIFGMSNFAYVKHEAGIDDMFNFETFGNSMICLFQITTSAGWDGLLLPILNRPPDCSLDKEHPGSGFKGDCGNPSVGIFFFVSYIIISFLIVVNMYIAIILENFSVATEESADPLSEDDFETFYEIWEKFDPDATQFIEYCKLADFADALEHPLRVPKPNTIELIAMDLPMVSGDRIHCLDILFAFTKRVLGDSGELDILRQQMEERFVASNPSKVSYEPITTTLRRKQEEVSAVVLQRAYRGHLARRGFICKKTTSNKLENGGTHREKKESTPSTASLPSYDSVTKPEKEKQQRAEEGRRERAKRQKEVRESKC

[2] = target: Sodium channel protein type 9 subunit alpha (Homo sapiens, UniProt Q15858); assay: Inhibition of human Nav1.7 alpha expressed in HEK293 cells incubated for 5 mins with 6 consecutive train pulses to -10 mV at 0.1 Hz and holding potential of -65 mV by Qube-automated patch clamp assay; assay type: cell-based
Sodium channel protein type 9 subunit alpha, sequence (Q15858 whole entry): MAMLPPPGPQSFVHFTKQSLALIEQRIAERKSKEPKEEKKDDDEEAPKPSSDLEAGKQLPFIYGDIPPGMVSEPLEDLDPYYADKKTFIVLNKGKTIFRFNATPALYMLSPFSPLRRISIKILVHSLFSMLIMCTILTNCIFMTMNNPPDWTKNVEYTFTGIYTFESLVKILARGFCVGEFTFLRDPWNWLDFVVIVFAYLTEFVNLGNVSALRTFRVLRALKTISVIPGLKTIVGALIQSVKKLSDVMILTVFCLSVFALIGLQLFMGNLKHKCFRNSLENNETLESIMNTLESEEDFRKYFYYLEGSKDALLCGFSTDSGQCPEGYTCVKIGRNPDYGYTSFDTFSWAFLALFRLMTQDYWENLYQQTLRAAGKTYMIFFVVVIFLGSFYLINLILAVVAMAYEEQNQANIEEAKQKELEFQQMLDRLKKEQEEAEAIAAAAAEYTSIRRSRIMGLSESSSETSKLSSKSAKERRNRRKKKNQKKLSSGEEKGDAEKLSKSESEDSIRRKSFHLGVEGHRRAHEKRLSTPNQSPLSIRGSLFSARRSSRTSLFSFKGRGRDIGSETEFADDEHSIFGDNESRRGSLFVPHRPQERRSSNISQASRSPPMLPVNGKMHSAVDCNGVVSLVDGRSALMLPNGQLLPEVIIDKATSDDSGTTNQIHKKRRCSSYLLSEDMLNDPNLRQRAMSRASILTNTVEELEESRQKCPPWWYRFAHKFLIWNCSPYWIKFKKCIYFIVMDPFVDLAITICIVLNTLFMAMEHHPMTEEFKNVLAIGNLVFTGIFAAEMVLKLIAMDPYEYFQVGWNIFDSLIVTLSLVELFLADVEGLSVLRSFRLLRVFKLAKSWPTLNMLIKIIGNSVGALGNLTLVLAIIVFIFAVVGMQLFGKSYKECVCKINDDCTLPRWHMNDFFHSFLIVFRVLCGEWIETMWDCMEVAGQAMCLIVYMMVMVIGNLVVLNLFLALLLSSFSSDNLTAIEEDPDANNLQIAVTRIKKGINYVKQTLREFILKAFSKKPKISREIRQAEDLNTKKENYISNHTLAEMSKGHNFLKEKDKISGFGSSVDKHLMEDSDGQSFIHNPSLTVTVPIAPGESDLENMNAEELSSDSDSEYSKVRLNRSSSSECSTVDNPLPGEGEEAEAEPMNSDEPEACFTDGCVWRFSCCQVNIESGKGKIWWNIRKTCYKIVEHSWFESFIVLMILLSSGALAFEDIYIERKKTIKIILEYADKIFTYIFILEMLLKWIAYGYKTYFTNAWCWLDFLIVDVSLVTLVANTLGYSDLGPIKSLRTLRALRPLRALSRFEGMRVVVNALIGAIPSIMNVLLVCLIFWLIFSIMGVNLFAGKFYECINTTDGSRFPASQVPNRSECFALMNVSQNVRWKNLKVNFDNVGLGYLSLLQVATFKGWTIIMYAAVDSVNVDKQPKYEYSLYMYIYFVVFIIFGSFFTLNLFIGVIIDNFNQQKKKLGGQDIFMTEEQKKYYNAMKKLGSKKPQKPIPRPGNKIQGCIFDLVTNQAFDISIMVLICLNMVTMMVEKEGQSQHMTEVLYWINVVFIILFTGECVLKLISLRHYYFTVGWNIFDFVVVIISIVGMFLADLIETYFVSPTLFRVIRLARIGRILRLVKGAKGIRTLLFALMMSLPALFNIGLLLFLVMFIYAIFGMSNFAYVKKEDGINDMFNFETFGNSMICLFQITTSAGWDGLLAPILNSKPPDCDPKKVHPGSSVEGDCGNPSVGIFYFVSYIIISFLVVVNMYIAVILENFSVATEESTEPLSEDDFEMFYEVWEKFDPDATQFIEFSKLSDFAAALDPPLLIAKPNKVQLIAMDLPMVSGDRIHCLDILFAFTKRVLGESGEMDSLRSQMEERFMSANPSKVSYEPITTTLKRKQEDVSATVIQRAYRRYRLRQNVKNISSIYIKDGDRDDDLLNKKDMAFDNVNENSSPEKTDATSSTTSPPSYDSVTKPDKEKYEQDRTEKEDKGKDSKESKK

[3] = Intrinsic clearance in rat at 0.05 mg/kg, iv administered as cassette dose or 2 mg/kg, iv administered as single dose; details: in vivo
[4] = Apparent permeability in MDCK cells by Monolayer assay; assay type: ADME, cell-based, Canis lupus familiaris; details: dog
[5] = Drug concentration in plasma of formalin-induced C57BL/6 mouse model of formalin-induced pain at 300 mg/kg, po pretreated with compound for 15 mins followed by formalin challenge and measured after […]; assay type: ADME, organism-based
[6] = Kinetic solubility of compound at pH 2 by HPLC analysis; assay type: physicochemical; details: buffer, read-out: Kinetic_solubility
[7] = Clearance in rhesus monkey; assay type: ADME, Macaca mulatta; details: in vivo
[8] = Oral bioavailability in rat; assay type: ADME, organism-based; details: in vivo
[9] = Volume of distribution at steady state in dog; assay type: ADME, Canis lupus familiaris; details: in vivo, read-out: Vdss
[10] = Drug concentration in mouse CSF at 100 mg/kg, po measured after 1.25 hrs; assay type: ADME, organism-based, Cerebrospinal fluid; details: read-out: Ct
Cytochrome P450 2D6 = Cytochrome P450 2D6 (Homo sapiens, UniProt P10635); assay: Inhibition of […] (unknown origin); assay type: ADME
Cytochrome P450 2D6, sequence (P10635 whole entry): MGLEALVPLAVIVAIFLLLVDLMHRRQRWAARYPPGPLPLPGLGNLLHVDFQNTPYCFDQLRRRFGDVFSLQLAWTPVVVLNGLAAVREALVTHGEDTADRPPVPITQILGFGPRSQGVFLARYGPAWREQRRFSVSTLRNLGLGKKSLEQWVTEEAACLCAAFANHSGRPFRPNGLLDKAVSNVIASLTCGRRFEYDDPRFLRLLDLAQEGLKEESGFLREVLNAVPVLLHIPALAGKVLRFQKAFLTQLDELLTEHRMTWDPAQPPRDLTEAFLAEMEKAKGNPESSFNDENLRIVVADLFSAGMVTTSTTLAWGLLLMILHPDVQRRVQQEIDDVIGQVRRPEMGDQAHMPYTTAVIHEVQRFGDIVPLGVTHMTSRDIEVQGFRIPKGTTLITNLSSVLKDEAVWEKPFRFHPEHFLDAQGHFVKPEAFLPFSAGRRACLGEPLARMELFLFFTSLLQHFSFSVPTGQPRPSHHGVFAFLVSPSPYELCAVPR

P-glycoprotein [11] = assay: Substrate activity at rat p-glycoprotein assessed as efflux ratio of permeability across basal to apical membrane over apical to basal membrane; assay type: ADME; details: not told
[12] = target: T1, Nuclear receptor subfamily 1 group I member 2 (Homo sapiens, UniProt O75469); assay: Activation of PXR (unknown origin); assay type: ADME
T1 sequence (O75469 whole entry): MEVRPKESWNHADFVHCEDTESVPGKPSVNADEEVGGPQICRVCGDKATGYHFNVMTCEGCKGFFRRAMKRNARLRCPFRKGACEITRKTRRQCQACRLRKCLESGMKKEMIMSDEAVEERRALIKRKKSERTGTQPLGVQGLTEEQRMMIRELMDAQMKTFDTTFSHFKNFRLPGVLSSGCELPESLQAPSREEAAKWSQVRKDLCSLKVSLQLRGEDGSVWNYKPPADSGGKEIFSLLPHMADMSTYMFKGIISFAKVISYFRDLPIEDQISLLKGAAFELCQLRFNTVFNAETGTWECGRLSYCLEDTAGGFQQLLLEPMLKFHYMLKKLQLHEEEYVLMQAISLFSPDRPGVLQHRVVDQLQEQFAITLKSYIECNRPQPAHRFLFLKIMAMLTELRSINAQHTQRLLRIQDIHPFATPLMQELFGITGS

[13] = Oral bioavailability in dog; assay type: ADME, organism-based, Canis lupus familiaris; details: in vivo
[14] = Protein binding in mouse plasma; assay type: ADME, cell-free; details: read-out: PPB (converted)
P-glycoprotein [15] = assay: Substrate activity at human p-glycoprotein assessed as efflux ratio of permeability across basal to apical membrane over apical to basal membrane; assay type: ADME; details: not told
[16] = Half life in rat; assay type: ADME; details: in vivo
[17] = Selectivity ratio of IC50 for human Nav 1.5 expressed in HEK293 cells to IC50 for human Nav 1.7 alpha expressed in HEK293 cells
[18] = Volume of distribution at steady state in rhesus monkey; assay type: ADME, Macaca mulatta; details: in vivo, read-out: Vdss
[19] = Unbound plasma concentration in rhesus monkey at 19.2 mg/kg; assay type: ADME, organism-based, Macaca mulatta; details: in vivo
Method in brief: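 Anesthetized rhesus monkeys, n = 4, imaged by olfactory-bulb fMRI over 2 h; IV infusion in 30% Captisol (~8 mL/animal) started at 1 h and continued for 1 h; unbound plasma concentration determined alongside olfactory inhibition.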

[20] = Clearance in dog; assay type: ADME, Canis lupus familiaris; details: in vivo
[21] = Drug concentration in mouse plasma at 100 mg/kg, po measured after 1.25 hrs; assay type: ADME, organism-based
[22] = Kinetic solubility of compound at pH 7 by HPLC analysis; assay type: physicochemical; details: buffer, read-out: Kinetic_solubility
Nav1.5 = Nav1.5 (Homo sapiens, UniProt Q14524); assay: Inhibition of human Nav1.5 alpha expressed in HEK293 cells expressed in HEK293 cells incubated for 5 mins with 6 consecutive train pulses to -10 mV at 0.1 Hz and holding potential of -65 mV by Qube-automated patch clamp assay; assay type: ADME, cell-based; details: HEK293 cells expressing human Nav1.5 alpha
[23] = Half life in rhesus monkey; assay type: ADME, Macaca mulatta; details: in vivo
[24] = Protein binding in rhesus monkey plasma; assay type: ADME, cell-free, Macaca mulatta; details: read-out: PPB (converted)
[25] = Clearance in rat; assay type: ADME; details: in vivo
[26] = Distribution coefficient, log D of the compound by MSD HPLC analysis; assay type: physicochemical; details: octanol/water
[27] = Volume of distribution at steady state in rat; assay type: ADME; details: in vivo, read-out: Vdss
[28] = Protein binding in human plasma; assay type: ADME, cell-free; details: read-out: PPB (converted)
[29] = Intrinsic Clearance in rhesus monkey; assay type: ADME, Macaca mulatta
Cytochrome P450 2C9 = Cytochrome P450 2C9 (Homo sapiens, UniProt P11712); assay: Inhibition of CYP2C9 (unknown origin); assay type: ADME
Cytochrome P450 2C9, sequence (P11712 whole entry): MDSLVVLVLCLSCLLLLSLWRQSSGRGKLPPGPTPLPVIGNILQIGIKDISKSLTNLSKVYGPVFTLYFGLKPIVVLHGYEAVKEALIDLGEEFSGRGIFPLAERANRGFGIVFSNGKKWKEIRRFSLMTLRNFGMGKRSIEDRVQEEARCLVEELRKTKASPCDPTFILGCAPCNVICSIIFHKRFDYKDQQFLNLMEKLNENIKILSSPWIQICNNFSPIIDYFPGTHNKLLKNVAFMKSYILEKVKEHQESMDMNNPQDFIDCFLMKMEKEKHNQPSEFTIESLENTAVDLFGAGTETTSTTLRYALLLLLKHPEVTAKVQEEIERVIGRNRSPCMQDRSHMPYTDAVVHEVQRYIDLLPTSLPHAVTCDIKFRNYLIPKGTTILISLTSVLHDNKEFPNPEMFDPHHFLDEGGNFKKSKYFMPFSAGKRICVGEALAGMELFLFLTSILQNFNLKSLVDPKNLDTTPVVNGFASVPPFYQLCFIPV

[30] = Half life in dog; assay type: ADME, Canis lupus familiaris; details: in vivo
Mus musculus [31] = assay: Reversal of formalin-induced nociception in po dosed C57BL/6 mouse pretreated with compound for 15 mins followed by formalin challenge and measured after 20 to 35 mins; assay type: functional; details: time min <=75
Method in brief: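 C57BL/6 mice given compound orally at three dose levels or vehicle (10% Tween 80, 5 mL/kg) 15 min before formalin injection; nociceptive behaviors scored in phase 1 and phase 2; N = 8/group; within-subject ANOVA and 1-sample t test versus vehicle.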

[32] = Selectivity ratio of IC50 for human Nav 1.6 alpha expressed in HEK293 cells to IC50 for human Nav 1.7 alpha expressed in HEK293 cells
Cytochrome P450 3A4 = Cytochrome P450 3A4 (Homo sapiens, UniProt P08684); assay: Inhibition of CYP3A4 (unknown origin); assay type: ADME
[33] = Dissociation constant, pKa of the amine compound; assay type: physicochemical
[34] = Inhibition of rhesus monkey Nav1.7 alpha expressed in HEK293 cells; assay type: cell-based, Macaca mulatta
Mus musculus [35] = assay: Analgesic activity against formalin-induced nociception in po dosed C57BL/6J mouse pretreated with compound for 15 mins followed by formalin challenge and measured after […]; assay type: functional, organism-based
[36] = Intrinsic Clearance in dog; assay type: ADME, Canis lupus familiaris
[37] = Oral bioavailability in rhesus monkey; assay type: ADME, organism-based, Macaca mulatta; details: in vivo
PXR = target: T2, PXR (Homo sapiens, UniProt O75469); assay: Activation of PXR (unknown origin) relative to control; assay type: ADME
T2 sequence (O75469 whole entry): T1 sequence (O75469 whole entry)

Mus musculus [38] = species: Mus musculus; assay: Analgesic activity in mouse models of formalin-induced nociception assessed as reduction in paw pain; assay type: functional
[39] = Dissociation constant, pKa of the sulfonamide compound; assay type: physicochemical
[40] = Drug concentration in plasma of formalin-induced C57BL/6 mouse model of formalin-induced pain at 30 mg/kg, po pretreated with compound for 15 mins followed by formalin challenge and measured after […]; assay type: ADME, organism-based
[41] = Drug concentration in plasma of formalin-induced C57BL/6 mouse model of formalin-induced pain at 100 mg/kg, po pretreated with compound for 15 mins followed by formalin challenge and measured after […]; assay type: ADME, organism-based
[42] = Drug concentration in mouse brain at 100 mg/kg, po measured after 1.25 hrs; assay type: ADME, organism-based; details: read-out: Ct

CN(C)[C@H](CNc1cc(F)c(S(=O)(=O)Nc2nccs2)cc1Cl)Cc1ccccc1
IC50 [1]: > 34000 nM
IC50 [2]: 850 nM

CN[C@H](CNc1cc(F)c(S(=O)(=O)Nc2ncc(F)s2)cc1Cl)C[Si](C)(C)C
IC50 [1]: 3130 nM
IC50 [2]: 44 nM
CL [3]: 500 mL/min/kg

CN[C@H](CNc1cc(F)c(S(=O)(=O)Nc2ncc(F)s2)cc1Cl)CC1CCC1
IC50 [1]: > 34000 nM
Papp [4]: 5 ×10⁻⁶ cm/s
IC50 [2]: 1780 nM
CL [3]: 8090 mL/min/kg

CN[C@H](CNc1cc(F)c(S(=O)(=O)Nc2ncc(F)s2)cc1Cl)CC1CC1
IC50 [1]: > 34000 nM
Papp [4]: 3 ×10⁻⁶ cm/s
IC50 [2]: 5540 nM
CL [3]: 380 mL/min/kg

CN[C@H](CNc1cc(F)c(S(=O)(=O)Nc2ncc(F)s2)cc1Cl)CC1(C)CC1
IC50 [1]: > 34000 nM
Papp [4]: 7 ×10⁻⁶ cm/s
IC50 [2]: 720 nM
CL [3]: 830 mL/min/kg

O=S(=O)(Nc1nccs1)c1cc(Cl)c(NCC2(Cc3ccccc3)CCCN2)cc1F (configuration not stated)
IC50 [1]: 420 nM
Papp [4]: 13 ×10⁻⁶ cm/s
IC50 [2]: 25 nM
CL [3]: 5830 mL/min/kg

CC1(CNc2cc(F)c(S(=O)(=O)Nc3nccs3)cc2Cl)CCCN1 (stereo in doubt; 5)
IC50 [1]: 860 nM
IC50 [2]: 900 nM

CNC(C)(CNc1cc(F)c(S(=O)(=O)Nc2nccs2)cc1Cl)Cc1ccccc1 (stereo in doubt; 10)
IC50 ([1]; hek293): > 34000 nM
IC50 [2]: 1140 nM

CC1(CNc2cc(F)c(S(=O)(=O)Nc3nccs3)cc2Cl)CCCN1 (stereo in doubt; 4)
IC50 [1]: 2080 nM
IC50 [2]: 2970 nM

CN[C@H](CNc1cc(F)c(S(=O)(=O)Nc2ncc(F)s2)cc1Cl)CC12CC(C1)C2
IC50 [1]: > 34000 nM
Papp [4]: 10 ×10⁻⁶ cm/s
IC50 [2]: 120 nM
CL [3]: 2300 mL/min/kg

CN[C@H](CNc1cc(F)c(S(=O)(=O)Nc2nccs2)cc1Cl)Cc1ccccc1
IC50 [1]: > 34000 nM
Papp [4]: 10 ×10⁻⁶ cm/s
IC50 [2]: 240 nM
CL [3]: 4820 mL/min/kg

CNC(C)(CNc1cc(F)c(S(=O)(=O)Nc2nccs2)cc1Cl)Cc1ccccc1 (stereo in doubt; 9)
IC50 [1]: > 34000 nM
IC50 [2]: > 34000 nM

O=S(=O)(Nc1nccs1)c1cc(Cl)c(NCC2CCCN2)cc1F (stereo in doubt; 6)
IC50 [1]: > 34000 nM
IC50 [2]: > 34000 nM

CN[C@H](CNc1cc(F)c(S(=O)(=O)Nc2ncc(F)s2)cc1Cl)CC(C)(C)C.Cl
concentration at 1.75 h [5]: 8.86 µM
solubility kinetic [6]: 170 µM
IC50 [1]: 18700 nM
Papp [4]: 8 ×10⁻⁶ cm/s
clearance [7]: 11 mL/min/kg
bioavailability [8]: 100%
Vd [9]: 0.8 L/kg
concentration at 1.25 h [10]: 0.005 µM
IC50 (Cytochrome P450 2D6): 20000 nM
efflux ratio (P-glycoprotein [11]): > 14
EC50 [12]: 10000 nM
bioavailability [13]: 25%
fraction unbound [14]: 0.06
efflux ratio (P-glycoprotein [15]): 4.9
half-life [16]: 2.5 h
Ratio IC50 [17]: >390
Vd [18]: 0.3 L/kg
Cp(f) [19]: 1.5 µM
clearance [20]: 4.5 mL/min/kg
concentration at 1.25 h [21]: 4.9 µM
solubility kinetic [22]: 148 µM
IC90 at 5 min (Nav1.5): 3600 nM
half-life [23]: 1.3 h
IC50 [2]: 300 nM
fraction unbound [24]: 0.02
clearance [25]: 29 mL/min/kg
logD [26]: 1.7
Vd [27]: 2.1 L/kg
fraction unbound [28]: 0.02
CLint scaled [29]: 610 mL/min/kg
IC50 (Cytochrome P450 2C9): 28000 nM
half-life [30]: 6 h
EC90 (Mus musculus [31]): 360 nM
Ratio IC50 [32]: 60
IC50 (Cytochrome P450 3A4): > 50000 nM
pKa [33]: 9
IC50 [34]: 310 nM
IC50 (Mus musculus [35]; Mus musculus, C57BL/6J): 4080 nM
IC90 (Mus musculus [35]; time 1.75 hrs): 6040 nM
CLint scaled [36]: 200 mL/min/kg
bioavailability [37]: 2%
Emax (PXR): 80%
CL [3]: 1670 mL/min/kg
IC90 (Mus musculus [38]): 220 nM
pKa [39]: 5.4
concentration at 1.75 h [40]: 3.27 µM
concentration at 1.75 h [41]: 6.64 µM
concentration at 1.25 h [42]: 0.1 µM

CN[C@H](CNc1cc(F)c(S(=O)(=O)Nc2ncc(F)s2)cc1Cl)Cc1ccccc1
IC50 [1]: > 34000 nM
Papp [4]: 8 ×10⁻⁶ cm/s
IC50 [2]: 400 nM
CL [3]: 3020 mL/min/kg

O=S(=O)(Nc1nccs1)c1cc(Cl)c(NCC2CCCN2)cc1F (stereo in doubt; 7)
IC50 ([1]; hek293): > 34000 nM
IC50 ([2]; hek293): > 34000 nM

CN[C@H](CNc1cc(F)c(S(=O)(=O)Nc2ncns2)cc1Cl)Cc1ccccc1
IC50 [1]: > 34000 nM
IC50 [2]: 1090 nM

N[C@H](CNc1cc(F)c(S(=O)(=O)Nc2nccs2)cc1Cl)Cc1ccccc1
IC50 [1]: > 34000 nM
IC50 [2]: > 34000 nM
